pKi: −log10 of the molar value.
Tests used:
MT2 = assay: Concentration required to reduce HIV viral RNA concentration by 90% in MT-2 cells infected with HIV-1RF was determined; conditions: Homo sapiens
[1] = tested on: Human immunodeficiency virus type 1 (RF/HAT ISOLATE); assay: Reduction in HIV viral RNA concentration by 90% in MT-2 cells infected with HIV-1RF.; type: functional; conditions: Human immunodeficiency virus 1, RF, MT2
In short: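 MT-2 cells infected with HIV-1RF; viral RNA transcript accumulation measured 3 days post-infection; value is the compound concentration lowering viral RNA by 90% from the reference level.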

[2] = target: Human immunodeficiency virus type 1 protease (Human immunodeficiency virus 1, UniProt Q72874); assay: Binding affinity against HIV protease
In short: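 HIV protease inhibition measured as cleavage of a fluorescent substrate, with the cleavage products quantified by HPLC. Ki values were derived from this assay.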

| SMILES | IC90 (MT2) | IC90 [1] | pKi [2] |
| --- | --- | --- | --- |
| O=C1N(Cc2ccccc2)[C@@H](Cc2ccccc2)C(O)[C@H](Cc2ccccc2)N1Cc1ccccc1 | 80000 nM |  |  |
| NC(=O)c1cccc(CN2C(=O)N(Cc3cccc(C(N)=O)c3)[C@H](Cc3ccccc3)[C@H](O)[C@H]2CCc2ccccc2)c1 |  | 35 nM | 10.06 |
| N=C(NO)c1cccc(CN2C(=O)N(Cc3cccc(/C(N)=N/O)c3)[C@H](CCc3ccccc3)[C@@H](O)[C@H]2Cc2ccccc2)c1 |  | 49 nM |  |
| CNc1cccc(CN2C(=O)N(Cc3cccc(NC)c3)[C@H](Cc3ccccc3)[C@H](O)[C@H]2CCc2ccccc2)c1 |  | 328 nM | 8.31 |
| O=C1N(Cc2cccc(CO)c2)[C@H](CCc2ccccc2)[C@@H](O)[C@@H](Cc2ccccc2)N1Cc1cccc(CO)c1 |  | 109 nM | 9.31 |
| Nc1cc(CN2C(=O)N(Cc3ccc(F)c(N)c3)[C@H](Cc3ccccc3)[C@H](O)[C@H]2CCc2ccccc2)ccc1F |  | 36 nM | 9.60 |
| O=C1N(Cc2cccc(O)c2)[C@H](CCc2ccccc2)[C@@H](O)[C@@H](Cc2ccccc2)N1Cc1cccc(O)c1 |  | 115 nM | 9.52 |
| NC(=O)c1cc(CN2C(=O)N(Cc3ccc(F)c(C(N)=O)c3)[C@H](Cc3ccccc3)[C@H](O)[C@H]2CCc2ccccc2)ccc1F |  | 490 nM | 8.85 |
| O=C1N(Cc2ccc3ccccc3c2)C(Cc2ccccc2)P(=O)(O)C(Cc2ccccc2)N1Cc1ccc2ccccc2c1 (stereo unspecified) | 260 nM |  |  |
| N#Cc1cccc(CN2C(=O)N(Cc3cccc(C#N)c3)[C@@H](Cc3ccccc3)[C@@H](O)[C@@H]2CCc2ccccc2)c1 |  | > 5000 nM | 5.10 |
| COC(=O)c1ccc(CN2C(=O)N(Cc3ccc(C(=O)OC)cc3)[C@H](Cc3ccccc3)[C@H](O)[C@H]2CCc2ccccc2)cc1 |  | > 5000 nM | 5.71 |
| NC(=O)c1cccc(CN2C(=O)N(Cc3cccc(C(N)=O)c3)[C@@H](Cc3ccccc3)[C@@H](O)[C@@H]2CCc2ccccc2)c1 |  | > 5000 nM | 5.32 |
| COC(=O)c1cccc(CN2C(=O)C(=O)N(Cc3cccc(C(=O)OC)c3)[C@H](Cc3ccccc3)[C@H](O)[C@H]2CCc2ccccc2)c1 |  |  | 7.40 |
| COC(=O)c1cccc(CN2C(=O)N(Cc3cccc(C(=O)OC)c3)[C@H](Cc3ccccc3)[C@H](O)[C@H]2CCc2ccccc2)c1 |  | > 5000 nM |  |
| N=C(NO)c1cccc(CN2C(=O)N(Cc3cccc(/C(N)=N\O)c3)[C@@H](CCc3ccccc3)[C@H](O)[C@@H]2Cc2ccccc2)c1 |  | > 5000 nM |  |
| O=C1N(Cc2ccc(CO)cc2)[C@H](CCc2ccccc2)[C@@H](O)[C@@H](Cc2ccccc2)N1Cc1ccc(CO)cc1 |  | 3600 nM | 8.60 |
| O=C1N[C@H](CCc2ccccc2)[C@@H](O)[C@@H](Cc2ccccc2)N1 |  | > 5000 nM |  |
| O=C1N(CC2CC2)[C@H](CCc2ccccc2)[C@@H](O)[C@@H](Cc2ccccc2)N1CC1CC1 |  | 5200 nM | 8.42 |
| Nc1cccc(CN2C(=O)N(Cc3cccc(N)c3)[C@H](Cc3ccccc3)[C@H](O)[C@H]2CCc2ccccc2)c1 |  | 365 nM | 8.77 |
| O=C1N(Cc2cccc(O)c2)[C@H](Cc2ccccc2)C(O)[C@@H](Cc2ccccc2)N1Cc1cccc(O)c1 |  |  | 7.48 |
| N#Cc1cccc(CN2C(=O)N(Cc3cccc(C#N)c3)[C@H](Cc3ccccc3)[C@H](O)[C@H]2CCc2ccccc2)c1 |  | 1600 nM | 7.96 |
| Nc1ccc(CN2C(=O)N(Cc3ccc(N)c(F)c3)[C@H](Cc3ccccc3)[C@H](O)[C@H]2CCc2ccccc2)cc1F |  | 540 nM | 8.10 |
| O=C1N(Cc2ccccc2)[C@H](CCc2ccccc2)[C@@H](O)[C@@H](Cc2ccccc2)N1Cc1ccccc1 |  | 2800 nM | 7.82 |
| COC(=O)c1cccc(CN2C(=O)N(Cc3cccc(C(=O)OC)c3)[C@@H](Cc3ccccc3)[C@@H](O)[C@@H]2CCc2ccccc2)c1 |  | > 5000 nM |  |
| O=C1N(Cc2cccc(CO)c2)[C@@H](CCc2ccccc2)[C@H](O)[C@H](Cc2ccccc2)N1Cc1cccc(CO)c1 |  | > 5000 nM | 6.26 |
